Usually half-life stands for the time needed for the level to fall by half in the phase considered.

≈ marks a conversion by molar mass, not a printed value. Some results are limits rather than exact numbers.

The values that follow come from ChEMBL document CHEMBL4330093, “Biphenyl Gal and GalNAc FmlH Lectin Antagonists of Uropathogenic E. coli (UPEC): Optimization through Iterative Rational Drug Design” (J Med Chem, 2019).

Series [1] can be described thus: Drug metabolism in mouse urine assessed as phenol product metabolite formation. Format: ADME, tissue-based.
The nature of series [2]: Kinetic solubility of the compound at pH 7.4. Format: physicochemical. The following applies: buffer.
Series [3] is described as follows: Stability of the compound in simulated intestinal fluid assessed as compound remaining after 2 hrs. The following applies: for Stability: simulated gi fluid, 2 h. Format: ADME.
The nature of series [4]: Drug metabolism in mouse plasma assessed as phenol product metabolite formation. Type of series: ADME, cell-free.
A short description of series [5]: Stability in mouse plasma assessed as compound remaining after 2 hrs. Type of series: ADME, cell-free. The conditions noted are these: for Stability: 2 h.
Series [6] can be described thus: Stability of the compound in simulated gastric fluid assessed as compound remaining after 6 hrs. Type of series: ADME. The conditions noted are these: for Stability: simulated gi fluid, 6 h.
A short description of series [7]: Half life in mouse liver microsomes. Type of series: ADME, Microsome. The following applies: for t1/2: microsomes.
Series [8] is described as follows: Half life in Sprague-Dawley rat at 10 mg/kg, po or 3 mg/kg, iv by LC/MS/MS analysis. The following applies: in vivo. Type of series: ADME, organism-based. In short, it runs like this:
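Sprague-Dawley rats got a single 10 mg/kg oral or 3 mg/kg IV dose. Compound was measured over time in plasma and in urine, and t1/2 and clearance were derived from the plasma profile.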

Series [9] can be described thus: Oral bioavailability in Sprague-Dawley rat at 10 mg/kg by LC/MS/MS analysis. Format: ADME, organism-based. The conditions noted are these: in vivo.
Series [10] in a line: Time at which plasma concentration stays above in vitro Escherichia coli C600 C-terminal 6His-tagged biotinylated FmlH lectin domain inhibitory IC50 in CD1 mouse at 20 mg/kg, ip by LC/MS/MS analysis. Format: ADME, organism-based. The conditions noted are these: in vivo. A digest of the protocol: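 After a single 20 mg/kg IP dose in mice, plasma concentrations were compared with the ELISA IC50 converted to ng/mL. Persistence beyond the last measured point was inferred by extrapolating the plasma kinetics. For the ELISA IC50, biotinylated FmlH lectin domain (20 μg/mL) bound to sialidase-treated bovine submaxillary mucin, with streptavidin-HRP/TMB readout at 450 nm.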

The nature of series [11]: Plasma concentration in CD1 mouse at 20 mg/kg, ip after 4 hrs by LC/MS/MS analysis. Format: ADME, organism-based. In short, it runs like this:
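Single 20 mg/kg intraperitoneal injection in mice. Plasma drug concentrations were followed over time, including 4 h and 8 h points. Cmax was read from the profile, AUC was calculated, and half-life was derived.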

As for `CC(=O)NC1[C@H](Oc2cccc(C(F)(F)F)c2-c2cccc(NS(C)(=O)=O)c2)O[C@H](CO)[C@H](O)[C@@H]1O` (single isomer, unassigned), the Drug metabolism result in series [1] and in series [4] was “Metabolite_Detected” throughout. In addition, the Kinetic_solubility in series [2] is 197 µM. Moreover, the Stability in series [3] is listed as 92%; in series [5], 92%; in [6], 89%. This compound came in with a t1/2 in [7] greater than 2.42 h. This compound also gave a half-life in [8] of 1.16 h. Besides, the F in series [9] is given as less than 1%.
For `CC(=O)N[C@H]1[C@H](Oc2cccc(C)c2-c2cccc(NS(C)(=O)=O)c2)O[C@H](CO)[C@H](O)[C@@H]1O`, the Drug metabolism entry in series [1] and in series [4] was “Metabolite_Detected” each time. Also, the Stability in series [3], in series [5] and in series [6] was 100% each time. This compound came in with a Time in series [10] of 6 h. The compound further gave a t1/2 in series [7] greater than 2.42 h. The compound further gave a concentration at 4 h in series [11] of 79.5 ng/mL.
Regarding `CC(=O)N[C@H]1[C@H](Oc2cccc(F)c2-c2cccc(NS(C)(=O)=O)c2)O[C@H](CO)[C@H](O)[C@@H]1O`, the Drug metabolism entry in series [1] and in series [4] was “Metabolite_Detected” in each case. The Stability in [3] is reported as 94%; in [5], 89%; in [6] it was 92%. Further, in series [7], the t1/2 was greater than 2.42 h.
As to `CC(=O)N[C@H]1[C@H](Oc2cccc(C)c2-c2cccc(NS(=O)(=O)C3CC3)c2)O[C@H](CO)[C@H](O)[C@@H]1O`, the Drug metabolism result in [1] and in [4] was “Metabolite_Detected” each time. In addition, the figures for the Stability in [3], in [5] and in series [6] were 100%, 84% and 100%, respectively. The t1/2 in [7] is greater than 2.42 h. The compound also returned a F in series [9] of less than 1%.
Regarding `CC(=O)NC1[C@H](Oc2cccc(C#N)c2-c2cccc(NS(C)(=O)=O)c2)O[C@H](CO)[C@H](O)[C@@H]1O` (single isomer, unassigned), the Drug metabolism result in [1] and in series [4] was “Metabolite_Detected” in each case. Also, the Kinetic_solubility in [2] worked out at 196 µM. In addition, the Stability in series [3] is reported as 100%; in [5], 89%; in series [6] it was 87%. The t1/2 in series [7] is greater than 2.42 h.
`Cc1cccc(O[C@@H]2O[C@H](CO)[C@H](O)[C@H](O)C2NC(=O)C(F)(F)F)c1-c1cccc(NS(C)(=O)=O)c1` (single isomer, unassigned): the Drug metabolism entry in [1] and in series [4] was “Metabolite_Detected” each time. In addition, the solubility kinetic in [2] (read-out: Kinetic_solubility) was 164 µM (≈ 87.7 µg/mL). Further, the remaining at 2 h in series [3] (simulated intestinal fluid, read-out: Stability) is 89%; in [5] (read-out: Stability) it was 89%. In series [6] (simulated gastric fluid, read-out: Stability), the remaining at 6 h was 91%. Besides, the half-life in [7] (liver microsomes) was greater than 2.42 h.
